Test results from PMC2774482 (Basic & Clinical Pharmacology & Toxicology, 2009).
Structures can show the parent of a compound that is named as a salt.

Experiments:
Caco-2 cell monolayers [1] = test: Bidirectional transepithelial transport across Caco-2 cell monolayers; assay type: in vitro ADME, human; conditions: for increase of the efflux (B–A): physiological pH 7.4/7.4
pKa / ionisation = assay type: physicochemical; conditions: at both pH 6.8 and 7.4
Caco-2 cell monolayers [2] = test: Paracellular transport of [^3H]-mannitol across Caco-2 monolayers; assay type: in vitro ADME, human; conditions: apical to basolateral (A-B), over 3 hr
Summary of the method: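 Caco-2 TC7 cells (passages 40–55) seeded at 65,000 cells/cm2 on 0.4 µm polycarbonate Transwell inserts and used 20–21 days post-seeding. [3H]-mannitol (0.5 µCi/ml) serves as the paracellular marker for tight-junction integrity. Apical-to-basolateral permeability is followed over 3 hr, with basolateral samples taken at several times and counted by liquid scintillation.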

[3] = Bidirectional transepithelial transport across Caco-2 cell monolayers; assay type: in vitro ADME, human; conditions: human, rhodamine 123 5 µM, pH 6.8/7.4, control (no inhibitor)
P-gp = test: as above; assay type: in vitro ADME, human; conditions: human, Caco-2, pH 6.8, with cyclosporine A 10 µM, rhodamine 123 5 µM, pH 6.8/7.4, + cyclosporine A 10 µM
[4] = 1 µM, pH 6.8/7.4, + 10 µM Cyclosporine A
[5] = 1 µM, pH 7.4/7.4, + 4 µM GF120918
[6] = 1 µM, pH 7.4/7.4, + 10 µM Cyclosporine A
[7] = 1 µM, pH 7.4/7.4, no inhibitor, control of GF120918 experiment (Table 2)
[8] = 10 µM, pH 6.8/7.4, + 10 µM Cyclosporine A
[9] = 10 µM, pH 6.8/7.4, no inhibitor
[10] = 10 µM, pH 7.4/7.4, + 10 µM Cyclosporine A
[11] = 10 µM, pH 7.4/7.4, no inhibitor
[12] = 50 µM, pH 6.8/7.4, + 10 µM Cyclosporine A
[13] = 50 µM, pH 6.8/7.4, no inhibitor
[14] = 50 µM, pH 7.4/7.4, + 10 µM Cyclosporine A
[15] = 50 µM, pH 7.4/7.4, no inhibitor
[16] = 100 µM, pH 6.8/7.4, + 10 µM Cyclosporine A
[17] = 100 µM, pH 6.8/7.4, no inhibitor
[18] = 100 µM, pH 7.4/7.4, + 10 µM Cyclosporine A
[19] = 100 µM, pH 7.4/7.4, no inhibitor
[20] = in the presence of cyclosporine A

## COc1cccc(C2(O)CCCCC2CN(C)C)c1 (single isomer, unassigned; (+)) [(+)-TMD, (+)-tramadol]
Caco-2 cell monolayers [1]; [4]
  Papp (A – B): 15.6 ± 1.2 (cm/sec.) (10^−6)
  Papp (B – A): 34.0 ± 0.7 (cm/sec.) (10^−6)
Caco-2 cell monolayers [1]; 1 µM, pH 6.8/7.4, no inhibitor
  Papp (A – B): 14.1 ± 0.8 (cm/sec.) (10^−6)
  Papp (B – A): 31.1 ± 0.8 (cm/sec.) (10^−6)
Caco-2 cell monolayers [1]; [5]
  Papp (A – B): 45.8 ± 3.7 (cm/sec.) (10^−6)
  Papp (B – A): 60.6 ± 2.1 (cm/sec.) (10^−6)
Caco-2 cell monolayers [1]; [6]
  Papp (A – B): 26.2 ± 3.4 (cm/sec.) (10^−6)
  Papp (B – A): 34.6 ± 0.8 (cm/sec.) (10^−6)
Caco-2 cell monolayers [1]; 1 µM, pH 7.4/7.4, no inhibitor
  Papp (A – B): 28.1 ± 0.5 (cm/sec.) (10^−6)
  Papp (B – A): 31.5 ± 1.3 (cm/sec.) (10^−6)
Caco-2 cell monolayers [1]; [7]
  Papp (A – B): 42.6 ± 6.2 (cm/sec.) (10^−6)
  Papp (B – A): 52.3 ± 2.9 (cm/sec.) (10^−6)
Caco-2 cell monolayers [1]; [8]
  Papp (A – B): 9.6 ± 1.1 (cm/sec.) (10^−6)
  Papp (B – A): 28.8 ± 0.6 (cm/sec.) (10^−6)
Caco-2 cell monolayers [1]; [9]
  Papp (A – B): 11.0 ± 0.7 (cm/sec.) (10^−6)
  Papp (B – A): 26.9 ± 0.5 (cm/sec.) (10^−6)
Caco-2 cell monolayers [1]; [10]
  Papp (A – B): 30.2 ± 2.1 (cm/sec.) (10^−6)
  Papp (B – A): 39.4 ± 0.8 (cm/sec.) (10^−6)
Caco-2 cell monolayers [1]; [11]
  Papp (A – B): 33.5 ± 1.4 (cm/sec.) (10^−6)
  Papp (B – A): 38.8 ± 1.6 (cm/sec.) (10^−6)
Caco-2 cell monolayers [1]; [12]
  Papp (A – B): 9.3 ± 0.6 (cm/sec.) (10^−6)
  Papp (B – A): 31.2 ± 0.7 (cm/sec.) (10^−6)
Caco-2 cell monolayers [1]; [13]
  Papp (A – B): 10.3 ± 0.5 (cm/sec.) (10^−6)
  Papp (B – A): 25.6 ± 2.3 (cm/sec.) (10^−6)
Caco-2 cell monolayers [1]; [14]
  Papp (A – B): 49.9 ± 2.5 (cm/sec.) (10^−6)
  Papp (B – A): 69.6 ± 0.7 (cm/sec.) (10^−6)
Caco-2 cell monolayers [1]; [15]
  Papp (A – B): 52.5 ± 1.1 (cm/sec.) (10^−6)
  Papp (B – A): 65.3 ± 1.0 (cm/sec.) (10^−6)
Caco-2 cell monolayers [1]; [16]
  Papp (A – B): 21.7 ± 1.9 (cm/sec.) (10^−6)
  Papp (B – A): 61.7 ± 2.0 (cm/sec.) (10^−6)
Caco-2 cell monolayers [1]; [17]
  Papp (A – B): 22.6 ± 1.9 (cm/sec.) (10^−6)
  Papp (B – A): 60.9 ± 1.3 (cm/sec.) (10^−6)
Caco-2 cell monolayers [1]; [18]
  Papp (A – B): 39.1 ± 1.5 (cm/sec.) (10^−6)
  Papp (B – A): 68.2 ± 0.9 (cm/sec.) (10^−6)
Caco-2 cell monolayers [1]; [19]
  Papp (A – B): 41.7 ± 3.6 (cm/sec.) (10^−6)
  Papp (B – A): 66.9 ± 0.4 (cm/sec.) (10^−6)
Caco-2 cell monolayers [1]; GF120918, 1 µM
  increase of the efflux (B–A): 17%
Caco-2 cell monolayers [1]; [20]
  increase of the efflux (B–A): up to 10%

## COc1cccc(C2(O)CCCCC2CN(C)C)c1 (single isomer, unassigned; (-)) [(−)-TMD, (−)-tramadol]
Caco-2 cell monolayers [1]; [4]
  Papp (A – B): 18.7 ± 1.1 (cm/sec.) (10^−6)
  Papp (B – A): 36.0 ± 0.3 (cm/sec.) (10^−6)
Caco-2 cell monolayers [1]; 1 µM, pH 6.8/7.4, no inhibitor
  Papp (A – B): 16.7 ± 0.5 (cm/sec.) (10^−6)
  Papp (B – A): 32.2 ± 0.5 (cm/sec.) (10^−6)
Caco-2 cell monolayers [1]; [5]
  Papp (A – B): 44.8 ± 4.0 (cm/sec.) (10^−6)
  Papp (B – A): 61.3 ± 2.8 (cm/sec.) (10^−6)
Caco-2 cell monolayers [1]; [6]
  Papp (A – B): 29.2 ± 1.1 (cm/sec.) (10^−6)
  Papp (B – A): 34.2 ± 0.8 (cm/sec.) (10^−6)
Caco-2 cell monolayers [1]; 1 µM, pH 7.4/7.4, no inhibitor
  Papp (A – B): 31.0 ± 1.9 (cm/sec.) (10^−6)
  Papp (B – A): 30.8 ± 1.8 (cm/sec.) (10^−6)
Caco-2 cell monolayers [1]; [7]
  Papp (A – B): 43.8 ± 5.8 (cm/sec.) (10^−6)
  Papp (B – A): 51.1 ± 1.9 (cm/sec.) (10^−6)
Caco-2 cell monolayers [1]; [8]
  Papp (A – B): 10.2 ± 1.0 (cm/sec.) (10^−6)
  Papp (B – A): 28.9 ± 0.5 (cm/sec.) (10^−6)
Caco-2 cell monolayers [1]; [9]
  Papp (A – B): 11.0 ± 0.5 (cm/sec.) (10^−6)
  Papp (B – A): 26.9 ± 0.5 (cm/sec.) (10^−6)
Caco-2 cell monolayers [1]; [10]
  Papp (A – B): 29.9 ± 1.5 (cm/sec.) (10^−6)
  Papp (B – A): 39.0 ± 0.6 (cm/sec.) (10^−6)
Caco-2 cell monolayers [1]; [11]
  Papp (A – B): 33.5 ± 2.2 (cm/sec.) (10^−6)
  Papp (B – A): 37.2 ± 0.4 (cm/sec.) (10^−6)
Caco-2 cell monolayers [1]; [12]
  Papp (A – B): 9.4 ± 0.6 (cm/sec.) (10^−6)
  Papp (B – A): 31.2 ± 0.8 (cm/sec.) (10^−6)
Caco-2 cell monolayers [1]; [13]
  Papp (A – B): 10.3 ± 0.5 (cm/sec.) (10^−6)
  Papp (B – A): 25.4 ± 2.3 (cm/sec.) (10^−6)
Caco-2 cell monolayers [1]; [14]
  Papp (A – B): 50.9 ± 1.7 (cm/sec.) (10^−6)
  Papp (B – A): 68.9 ± 0.4 (cm/sec.) (10^−6)
Caco-2 cell monolayers [1]; [15]
  Papp (A – B): 52.9 ± 1.0 (cm/sec.) (10^−6)
  Papp (B – A): 63.4 ± 3.8 (cm/sec.) (10^−6)
Caco-2 cell monolayers [1]; [16]
  Papp (A – B): 21.7 ± 2.0 (cm/sec.) (10^−6)
  Papp (B – A): 62.5 ± 2.0 (cm/sec.) (10^−6)
Caco-2 cell monolayers [1]; [17]
  Papp (A – B): 22.4 ± 1.8 (cm/sec.) (10^−6)
  Papp (B – A): 61.3 ± 1.0 (cm/sec.) (10^−6)
Caco-2 cell monolayers [1]; [18]
  Papp (A – B): 37.3 ± 1.0 (cm/sec.) (10^−6)
  Papp (B – A): 67.7 ± 1.5 (cm/sec.) (10^−6)
Caco-2 cell monolayers [1]; [19]
  Papp (A – B): 41.1 ± 2.9 (cm/sec.) (10^−6)
  Papp (B – A): 64.3 ± 3.4 (cm/sec.) (10^−6)
Caco-2 cell monolayers [1]; GF120918, 1 µM
  increase of the efflux (B–A): 17%
Caco-2 cell monolayers [1]; [20]
  increase of the efflux (B–A): up to 10%

## COc1cccc(C2(O)CCCCC2CN(C)C)c1 (centres unmarked) [TMD, Tramadol hydrochloride]
pKa / ionisation
  ionised (protonated) form: 100%

## OC[C@@H](O)[C@@H](O)[C@H](O)[C@H](O)CO [[^3H]-mannitol]
Caco-2 cell monolayers [2]
  transport rate: < 1 % per hr

## COC(=O)c1ccccc1-c1c2ccc(=N)cc-2oc2cc(N)ccc12 [rhodamine 123]
[3]; Caco-2, pH 6.8, Papp(A–B)
  Papp A→B at 3 h, 5 µM: 4.8 ± 0.2 ×10⁻⁶ cm/s
[3]; Caco-2, pH 6.8, Papp(B–A)
  Papp B→A at 3 hr, 5 µM: 6.4 ± 0.7 ×10⁻⁶ cm/s
Caco-2 cell monolayers [1]; in the presence of the P-gp inhibitor cyclosporine A
  decrease of secretory transport: 80%
P-gp; Papp(A–B)
  Papp A→B at 3 h, 5 µM: 7.8 ± 0.3 ×10⁻⁶ cm/s
P-gp; Papp(B–A)
  Papp B→A at 3 hr, 5 µM: 1.2 ± 0.3 ×10⁻⁶ cm/s
